hERG protect: hERG (human) protection from proarrhythmic block; activation (rescue from dofetilide block), less the hit threshold, % at 10 µM; AID 1511; actives 0.51% (n = 310,000); CHO-hERG, FluxOR thallium flux, dofetilide IC70 present;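 active = activation above the mean of controls blocked by dofetilide plus 5 SD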;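 also: thallium influx through hERG after potassium depolarization seen as dye fluorescence rise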
Target sequence (Q12809 whole entry, looked up): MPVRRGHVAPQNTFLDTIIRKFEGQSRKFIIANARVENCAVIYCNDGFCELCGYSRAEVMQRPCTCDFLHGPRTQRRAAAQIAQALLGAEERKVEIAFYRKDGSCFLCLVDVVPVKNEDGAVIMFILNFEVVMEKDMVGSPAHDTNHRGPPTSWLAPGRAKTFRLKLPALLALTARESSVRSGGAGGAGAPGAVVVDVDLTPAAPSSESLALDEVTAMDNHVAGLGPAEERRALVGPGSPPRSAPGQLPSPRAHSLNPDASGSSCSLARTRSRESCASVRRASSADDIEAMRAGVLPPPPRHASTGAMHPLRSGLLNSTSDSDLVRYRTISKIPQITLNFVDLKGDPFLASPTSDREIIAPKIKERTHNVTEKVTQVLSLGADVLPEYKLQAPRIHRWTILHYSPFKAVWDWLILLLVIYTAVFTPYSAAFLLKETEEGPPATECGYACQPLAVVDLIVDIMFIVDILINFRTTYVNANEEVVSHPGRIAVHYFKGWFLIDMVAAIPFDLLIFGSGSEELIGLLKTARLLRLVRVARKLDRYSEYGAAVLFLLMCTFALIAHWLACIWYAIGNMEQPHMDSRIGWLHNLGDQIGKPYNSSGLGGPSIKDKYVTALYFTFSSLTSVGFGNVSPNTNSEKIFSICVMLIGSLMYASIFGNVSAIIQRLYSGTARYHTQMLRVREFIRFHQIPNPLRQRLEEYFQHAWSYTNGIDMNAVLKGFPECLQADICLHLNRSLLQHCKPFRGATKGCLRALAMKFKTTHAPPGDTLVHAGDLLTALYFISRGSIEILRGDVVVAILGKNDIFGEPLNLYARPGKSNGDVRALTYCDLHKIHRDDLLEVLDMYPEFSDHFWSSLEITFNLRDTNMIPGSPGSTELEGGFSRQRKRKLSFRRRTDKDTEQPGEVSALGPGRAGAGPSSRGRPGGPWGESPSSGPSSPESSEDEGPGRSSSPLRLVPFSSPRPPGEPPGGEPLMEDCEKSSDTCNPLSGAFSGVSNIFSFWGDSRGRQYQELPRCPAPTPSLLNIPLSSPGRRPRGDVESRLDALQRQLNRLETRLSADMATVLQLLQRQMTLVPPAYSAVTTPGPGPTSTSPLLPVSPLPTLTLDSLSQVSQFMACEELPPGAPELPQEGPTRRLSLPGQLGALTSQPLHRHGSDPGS
KCNQ1 act: human KCNQ1 channel potentiation or activation; P51787; CHO-K1 KCNQ1, thallium flux FluxOR fluorescence; stronger effect = higher value; B-score at 10 µM; AID 2648; actives 0.35% (n = 310,000);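 active = fluorescence ratio B-score, a plate-corrected score, at least three library SD, with initial intensity B-score within 5 SD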
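assay system = KCNQ1-transfected CHO-K1 cells | medium = assay buffer with matched DMSO | probe or stimulus = depolarizing K+/Tl+ stimulus, K2SO4 and Tl2SO4 each 12.5 mM in 5x stock | dosing = single dose | incubation = dye 90 min, compound 20 min, room temperature | detection = kinetic FluxOR fluorescence, 10 s baseline plus 110 s post-stimulus | evaluation = ratio B score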
KCNK3 inh: human KCNK3 channel inhibition, primary screen; actives 0.84% (n = 340,000); B-score at 10 µM; CHO-KCNK3 thallium flux, FluxOR fluorescence; stronger effect = lower value;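 active = B-score under library mean minus 4 SD, starting fluorescence ratio at most library mean plus 5 SD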;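 also: more negative B-score means stronger inhibition of thallium flux through KCNK3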
KCNK9 inh: human KCNK9 channel inhibition; B-score at 10 µM; AID 488922; HEK293 KCNK9, FluxOR thallium flux fluorescence; stronger effect = lower value; Q9NPC2; actives 1.2% (n = 310,000);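 active = ratio B-score over 3 SD below the library mean, with starting fluorescence within 5 SD of its mean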;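 also: negative B-score means less thallium flux so channel inhibition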
KCNQ1 block: blocks the human KCNQ1 potassium channel; P51787; CHO-K1 KCNQ1, FluxOR thallium flux fluorescence; stronger effect = higher value; B-score at 10 µM; actives 1.3% (n = 310,000);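 active = compounds whose thallium flux B-score, printed positive for inhibition, exceeds three library SD while starting fluorescence stays within three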;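 also: channel opened by potassium depolarization with thallium stimulus after 20 min compound exposure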
Kir21 block: Kir2.1 (mouse) channel inhibition; P35561; HEK293-Kir2.1, FluxOR thallium flux fluorescence; stronger effect = lower value; B-score at 10 µM; actives 0.85% (n = 310,000); AID 1672;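 active = fluorescence ratio B-score at or below minus 3 SD of library scores, with starting-brightness B-score within 2 SD, cut at about -4.2 in these data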;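 also: channel flux triggered by added potassium and thallium sulfate stimulus; B-score of peak minus minimum fluorescence over baseline after thallium stimulus; more negative B-score means stronger Kir2.1 block with less thallium influx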
KCNQ1 inh valid: confirmation of human KCNQ1 potassium channel inhibitors. KCNQ1 cell line, FluxOR thallium flux fluorescence. inhibition, % at 10 µM. actives 93% (n = 1,600). shares compounds with KCNQ1 block. AID 588353;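 active = primary screen active, with duplicate mean exceeding buffer control mean plus 3 SD of buffer wells, cut at about 28% in these data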
CHO KCNQ1 ctr: counter-screen for KCNQ1 inhibitors: effect in parental CHO cells; actives 21% (n = 1,600); shares compounds with KCNQ1 block; parental CHO-K1, FluxOR thallium flux fluorescence ratio; stronger effect = lower value; zero means no signal rise above baseline; fluorescence ratio (Tl flux) at 10 µM; AID 588366;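 active = mean of duplicate thallium-flux fluorescence ratios in parental host cells more than 5 SD below the buffer control mean, cut at about 0.38 in these data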;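 also: ratio is peak minus minimum fluorescence divided by baseline fluorescence; actives read low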
KCNQ1 ephys val: human KCNQ1 inhibition validated by electrophysiology | KCNQ1-CHO cells, automated patch clamp current | AID 624120 | actives 20% (n = 490) | calls only at 10 µM | shares compounds with KCNQ1 block;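 active = KCNQ1 current drop exceeding 3 SD of negative control wells, seen in both duplicate runs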;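 also: steady state current during a 2 s step from -80 to +40 mV; negative values mean current inhibition and positive values mean potentiation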
KCNQ2 inh: rat KCNQ2 inhibition in KCNQ1 inhibitor specificity screen; KCNQ2 cells, FluxOR thallium flux fluorescence; inhibition, % at 10 µM; AID 651746; shares compounds with KCNQ1 block; actives 71% (n = 1,600);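 active = mean percent inhibition of the KCNQ2 thallium signal more than 5 SD above the buffer-only control wells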;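 also: KCNQ2 expressed in CHO cells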
KCNQ1-KCNE1 inh: selectivity of KCNQ1 inhibitors: inhibition of human KCNQ1/KCNE1 channel. shares compounds with KCNQ1 block. KCNQ1/KCNE1 cells, FluxOR thallium flux fluorescence. actives 77% (n = 1,600). inhibition, % at 10 µM;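 active = mean percent inhibition of duplicate wells above the buffer-only control mean plus 3 SD of those controls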
Of the large screens only hits and unclear results are named; the others gave an inactive call (follow-up assays come after a bar, where shown). Sampled rows, rich in hits. Any-hit rate of the full collection: about 3.7%.

S=C(Nc1ccc(Cl)c(Cl)c1)NC1CCCCC1	KCNQ1 block 6 | KCNQ1 inh valid 69 | CHO KCNQ1 ctr inactive | KCNQ2 inh inactive | KCNQ1-KCNE1 inh inactive
Nc1ccc2nc(-c3ccccc3)c(-c3ccccc3)nc2c1	KCNQ1 block 15 | KCNQ1 inh valid 148 | CHO KCNQ1 ctr 0.21 | KCNQ2 inh inactive | KCNQ1-KCNE1 inh inactive
O=C(CN1CCCC(O)C1)N1c2ccccc2Sc2ccc(C(F)(F)F)cc21 (centres undefined)	none
COc1ccc(Cc2nc3c([nH]2)c(=O)n(C)c(=O)n3C)cc1OC	none (no result: hERG protect, KCNQ1 act, KCNK9 inh, KCNQ1 block, Kir21 block)
Oc1c(Br)cc(Cl)cc1C=Nc1ccc(N2CCOCC2)cc1	none
FC(F)(F)c1cccc(CNC(=S)Nc2ccccc2)c1	KCNQ1 block 8 | KCNQ1 inh valid 46 | CHO KCNQ1 ctr inactive | KCNQ2 inh 82% | KCNQ1-KCNE1 inh inactive
Nn1c(SC/C=C/c2ccccc2)nnc1-c1ccco1	none
O=C(Nc1ccc(Br)cc1)Nc1cnccn1	KCNQ1 block 7 | KCNQ1 inh valid inactive | CHO KCNQ1 ctr inactive | KCNQ2 inh inactive | KCNQ1-KCNE1 inh inactive
CCCCNC(=S)Nc1ccc(C(F)(F)F)cc1	KCNQ1 block 8 | KCNQ1 inh valid 32 | CHO KCNQ1 ctr inactive | KCNQ2 inh inactive | KCNQ1-KCNE1 inh inactive
CCOc1c2ccc(C(=O)NCc3ccc(C(F)(F)F)cc3C(F)(F)F)cc2nn1C	none
Cc1cc2c(NC(=O)Nc3ccc(C(C)(C)C)cc3)cccc2nn1	KCNQ1 block 7 | KCNQ1 inh valid 118 | CHO KCNQ1 ctr inactive | KCNQ1 ephys val inactive | KCNQ2 inh 81% | KCNQ1-KCNE1 inh 68%
O=C(Nc1ccc(NC(=S)NC(=O)c2ccccc2F)cc1)c1cccs1	KCNQ1 block 6 | KCNQ1 inh valid 94 | CHO KCNQ1 ctr inactive | KCNQ1 ephys val active | KCNQ2 inh 63% | KCNQ1-KCNE1 inh 132%
O=C(CN(Cc1ccccc1)C(=O)CCC(=O)Nc1nccs1)NCC1CCCO1 (centres undefined)	none
Cc1cccc(NC(=O)c2ccc(C3SCC(=O)N3CCc3ccccc3)cc2)c1 (centres undefined)	KCNQ1 block 7 | KCNQ1 inh valid 99 | CHO KCNQ1 ctr inactive | KCNQ1 ephys val inactive | KCNQ2 inh 109% | KCNQ1-KCNE1 inh 82%
Cc1sc(NC(=O)c2ccco2)c(C(c2cccnc2)N2CCN(CCO)CC2)c1C (centres undefined)	none
CCCCN1C(=O)C2C(c3ccc(OC)cc3O)NC(CC(C)C)(C(=O)O)C2C1=O (centres undefined)	none
CC(C)(C)c1ccc(OCCC(=O)Nc2cccc(S(=O)(=O)N3CCCC3)c2)cc1	KCNQ1 block 8 | KCNQ1 inh valid 34 | CHO KCNQ1 ctr inactive | KCNQ2 inh 84% | KCNQ1-KCNE1 inh 66%
COc1ccc(C(=O)C2CCCN(Cc3cccn3-c3ccccn3)C2)c(OC)c1 (centres undefined)	KCNQ1 block 6 | KCNQ1 inh valid inactive | CHO KCNQ1 ctr inactive | KCNQ2 inh 60% | KCNQ1-KCNE1 inh inactive
Cc1ccc(OCCC(=O)OCC(=O)Nc2ccccc2)cc1	none
COc1cccc(CN(C)CC(=O)Nc2cccc(S(N)(=O)=O)c2)c1OC	none
O=C(Nc1nc2ccccc2[nH]1)c1ccc(Cl)c(S(=O)(=O)N2CCCC2)c1	KCNQ1 block 11 | KCNQ1 inh valid inactive | CHO KCNQ1 ctr inactive | KCNQ2 inh inactive | KCNQ1-KCNE1 inh 36%
COc1ccc(N(CC(=O)Nc2ccccc2OC)S(=O)(=O)c2ccccc2)cc1Cl	KCNQ1 block 7 | KCNQ1 inh valid 74 | CHO KCNQ1 ctr inactive | KCNQ2 inh 92% | KCNQ1-KCNE1 inh 102%
O=C(NC1CCCC1)c1cc(COc2ccc3ncccc3c2)on1	KCNQ1 block 8 | KCNQ1 inh valid 91 | CHO KCNQ1 ctr inactive | KCNQ1 ephys val active | KCNQ2 inh inactive | KCNQ1-KCNE1 inh inactive
CCOC(=O)C1=CNS(=O)(=O)NC1c1cccc(O)c1 (centres undefined)	none (no result: hERG protect, KCNQ1 act, KCNK9 inh, KCNQ1 block, Kir21 block)
O=C(C1CCCCC1)N1CCC2CC1c1cc(Cl)ccc12 (centres undefined)	none (no result: hERG protect, KCNQ1 act, KCNK9 inh, KCNQ1 block, Kir21 block)
COc1ccc(-c2noc(CCC(=O)NCC3CCCO3)n2)cc1 (centres undefined)	none
CC(=O)c1ccc(NC(=S)Nc2ccc(Br)c(Cl)c2)cc1	KCNQ1 block 6 | KCNQ1 inh valid 61 | CHO KCNQ1 ctr inactive | KCNQ2 inh inactive | KCNQ1-KCNE1 inh inactive
C=CCN1CCC(=O)C(C(=O)OCC)=C1C(=O)OCC	none (no result: hERG protect, KCNQ1 act, KCNK9 inh, KCNQ1 block, Kir21 block)
Cc1ccc(C2=NOC(C)(c3nnc(-c4cccc(Cl)c4)o3)C2)cc1 (centres undefined)	none
Cc1ccc(SC(CC(=O)c2ccc(F)cc2)C(=O)O)cc1 (centres undefined)	none
O=C(NCc1cccnc1)c1ccc(COc2ccccc2Br)o1	none
COc1ccc(Nc2nc(N3CCCC3)nc3ccccc23)c(OC)c1	KCNQ1 block 7 | KCNQ1 inh valid 112 | CHO KCNQ1 ctr inactive | KCNQ2 inh 81% | KCNQ1-KCNE1 inh 137%
CC(=O)Nc1ccc(NC(=O)C2CCN(C(=O)c3cccs3)CC2)cc1	none
O=C(NCCCCCCNC(=O)c1ccncc1)c1ccncc1	none
COCc1cc(N2CCN(c3ccccc3F)CC2)nc(-c2ccccc2)n1	KCNQ1 block 6 | KCNQ1 inh valid 51 | CHO KCNQ1 ctr inactive | KCNQ2 inh 60% | KCNQ1-KCNE1 inh 140%
CCn1c(=O)c(CCC(=O)N2CCN(c3ccccn3)CC2)c(C)c2c(C)nn(-c3ccccc3)c21	KCNQ1 block 7 | KCNQ1 inh valid 48 | CHO KCNQ1 ctr inactive | KCNQ2 inh 93% | KCNQ1-KCNE1 inh 80%
CCN(CC)C(=O)OCCc1cc2ccccc2c(=O)o1	none (no result: hERG protect, KCNQ1 act, KCNK9 inh, KCNQ1 block, Kir21 block)

Screening results deposited in PubChem BioAssay by Johns Hopkins Ion Channel Center.
